Shown are actives, neighbours in structure and some others; about 2.7% of the full set was active somewhere.
Wee1 stabilizer: inhibitors of human Wee1 degradation | HeLa Luc-Wee1K328M stability, luciferase luminescence; 100% = proteasome inhibitor MG132 effect | reporter increase, % at 5 µM | hit rate 1.2% among 220,000 | AID 1321;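 active = activation above the mean of all tested compounds plus 3 SD, set per screening run, cut at about 8.8% in these data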;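 note: cells exposed to compound for 20 h before luminescence read; 0% = DMSO alone and 100% = MG132 at 30 µM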
Target sequence (P30291 whole entry K328M): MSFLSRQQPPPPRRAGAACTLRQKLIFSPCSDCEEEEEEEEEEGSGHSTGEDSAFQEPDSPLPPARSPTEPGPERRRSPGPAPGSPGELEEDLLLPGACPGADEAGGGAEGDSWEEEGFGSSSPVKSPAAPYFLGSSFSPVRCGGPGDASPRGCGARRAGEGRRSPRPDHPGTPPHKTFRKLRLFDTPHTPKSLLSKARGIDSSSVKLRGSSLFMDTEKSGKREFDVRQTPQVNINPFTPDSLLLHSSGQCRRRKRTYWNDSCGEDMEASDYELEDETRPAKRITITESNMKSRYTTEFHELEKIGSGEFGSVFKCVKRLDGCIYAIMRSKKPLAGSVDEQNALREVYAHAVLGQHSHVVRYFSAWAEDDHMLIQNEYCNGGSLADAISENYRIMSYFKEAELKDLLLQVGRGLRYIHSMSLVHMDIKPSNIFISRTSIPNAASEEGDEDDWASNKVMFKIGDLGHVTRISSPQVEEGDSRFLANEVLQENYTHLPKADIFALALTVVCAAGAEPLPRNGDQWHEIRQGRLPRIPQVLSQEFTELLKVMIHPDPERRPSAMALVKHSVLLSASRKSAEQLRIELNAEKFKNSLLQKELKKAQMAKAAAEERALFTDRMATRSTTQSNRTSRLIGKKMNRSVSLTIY
TNF death inh: TNF-alpha cell death inhibition in Jurkat FADD-/- cells; Jurkat FADD-/- TNF necroptosis rescue, ATP luminescence, 24 h; 0 = TNF only, 100 = no-TNF cells; activation (protection from cell death), % at 10 µM; AID 463075; hit rate 0.068% among 220,000;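 active = activation, meaning protection from cell death, of at least 50% relative to plate controls; inactive = activation below 50%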;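 note: necroptosis triggered by 40 ng/mL TNF-alpha added together with compound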
p97 ATPase inh: human p97 ATPase inhibition. recombinant p97 ATPase, Kinase-Glo ATP luminescence, 3 h. inhibition, % at 8 µM. hit rate 0.42% among 220,000. AID 1481; in the data active = inhibition above about 15%;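 note: 0% = DMSO vehicle and 100% = wells lacking enzyme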
RBBP9 inh: human RBBP9 hydrolase inhibition | recombinant RBBP9, FP-Rh probe fluorescence polarization | AID 1515 | inhibition, % at 7.94 µM | hit rate 0.2% among 220,000 | O75884;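 active = inhibition above the campaign mean of all tested compounds plus 3 SD, cut at about 14% in these data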;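 note: plate controls were DMSO wells with RBBP9 for no effect and wells lacking RBBP9 protein for full effect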
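Test system: recombinant human RBBP9. Quantity: 2.5 µM RBBP9 dispensing solution, before mixing. Detection: FP readout at 525/598 nm. Reagent: Serine-hydrolase probe FP-Rh, 375 nM pre-mixing. Measure: % inhibition. Control set: DMSO-treated enzyme wells and wells lacking RBBP9. Buffer or medium: Tris-NaCl-Pluronic buffer, pH 8.0. Times: preincubation 30 min plus labeling 45 min at 25 °C.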
zVAD death inh: L929 zVAD cell death inhibition; L929 zVAD necroptosis rescue, ATP luminescence, 24 h; with zVAD 60 µM; viability rescue, % at 10 µM; hit rate 0.38% among 220,000; AID 1377;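 active = activation, scaled between plate controls, above about 75%, limit read from the data; inactive = activation under that limit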;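 note: 0% = zVAD with DMSO and 100% = DMSO alone without zVAD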
PfM18AAP inh-1: blocks P. falciparum M18 aspartyl aminopeptidase; recombinant PfM18AAP, H-Glu-NHMec fluorogenic cleavage; inhibition, % at 7.35 µM; hit rate 1.2% among 290,000;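 active = inhibition above the campaign mean inhibition over all tested compounds plus 3 SD, cut at about 28% in these data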;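 note: 0% = plate median of test compound wells and 100% = 2 mM ZnCl2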
PfM18AAP inh-2: PfM18AAP inhibition, confirmation; inhibition, % at 7.35 µM; recombinant PfM18AAP, H-Glu-NHMec fluorogenic cleavage; shares compounds with PfM18AAP inh-1; hit rate 28% among 2,400;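 active = mean inhibition over replicate wells above the hit cutoff set for the earlier primary screen, cut at about 29% in these data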;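 note: 0% = median of test compound wells and 100% = 2 mM ZnCl2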
CTSL1 counter: Cathepsin L (human) inhibition, confirmation. shares compounds with PfM18AAP inh-1. purified cathepsin L1, Z-Leu-Arg-MCA fluorescence. inhibition, % at 5.96 µM. AID 2178. 2,400 tested, under 10 active;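 active = average inhibition across replicates above the hit cutoff set in the earlier primary screen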;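 note: 0% = median of test compound wells and 100% = Z-Phe-Ala-diazomethylketone 1 µM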
An asterisk follows results filed as active.

For NC(=O)c1c(NC(=O)c2cccnc2)sc2c1CCCC2 the results were Wee1 stabilizer 4.8, TNF death inh -0.8, p97 ATPase inh -1.1, RBBP9 inh 0.2, zVAD death inh 1.5 and PfM18AAP inh-1 4.9.
Screening Cc1[nH]c(=S)c(C#N)c(C)c1Cc1ccccc1 returned Wee1 stabilizer -0.4, TNF death inh 0.7, p97 ATPase inh 9.1, RBBP9 inh -2.6, zVAD death inh -0.8 and PfM18AAP inh-1 6.8.
COc1cccc(C(=O)N2CCN(C(=O)COc3ccc4ccccc4c3)CC2)c1 was read as PfM18AAP inh-1 -5.1.
Screening C(=C\c1ccco1)/C=N/n1cnnc1 returned Wee1 stabilizer 9.7*, TNF death inh 0.7, p97 ATPase inh 0.7, RBBP9 inh -9.8, zVAD death inh 2.3, PfM18AAP inh-1 57.5*, PfM18AAP inh-2 -5.5 and CTSL1 counter 1.1.
For CCN(CC)c1ccc(C=Nc2ccc(C)cc2C)c(O)c1 the results were Wee1 stabilizer -1.9, TNF death inh 0.2, p97 ATPase inh 7.5, RBBP9 inh -4.8, zVAD death inh -0.6 and PfM18AAP inh-1 -5.0.
For Cc1ccc2nc3c(cc(C(=O)NCc4ccco4)c(=N)n3C3CCCC3)c(=O)n2c1 the results were PfM18AAP inh-1 37.9*, PfM18AAP inh-2 -29.6 and CTSL1 counter 3.0.
Screening O=C(CCN1CCN(Cc2ccccc2)CC1)NNC(=O)Cc1ccc(Cl)c(Cl)c1 returned Wee1 stabilizer 2.2, TNF death inh 2.1, p97 ATPase inh 0.0, RBBP9 inh -2.6, zVAD death inh 0.6 and PfM18AAP inh-1 -2.6.
For Cc1ccc(-n2c(O)c(C=NCc3ccccn3)c3ccccc3c2=O)cc1 the results were Wee1 stabilizer 0.9, TNF death inh 1.4, p97 ATPase inh 4.0, RBBP9 inh -0.5, zVAD death inh 0.7 and PfM18AAP inh-1 7.8.
Fc1ccc(Br)cc1SCCc1ccncc1 was read as PfM18AAP inh-1 -0.3.
CN1CCN(C(=O)c2ccc3c(c2)N(Cc2ccc(F)cc2)C(=O)c2ccccc2S3=O)CC1 (centres undefined) was read as PfM18AAP inh-1 1.6.
Oc1ccc(/C=N/N(Cc2ccccc2)c2ccccc2)c(O)c1O was read as Wee1 stabilizer -1.3, TNF death inh -0.1, p97 ATPase inh -4.2, RBBP9 inh -11.3, zVAD death inh -1.5, PfM18AAP inh-1 49.6*, PfM18AAP inh-2 -18.8 and CTSL1 counter -1.8.
Cc1nnc(SCc2cc(=O)[nH]c(=S)[nH]2)s1 was read as Wee1 stabilizer 0.2, TNF death inh -0.5, p97 ATPase inh -1.3, RBBP9 inh -3.9, zVAD death inh -0.6, PfM18AAP inh-1 46.6*, PfM18AAP inh-2 15.5 and CTSL1 counter 0.5.
`Oc1cccc(Nc2c3ccccc3nc3ccccc23)c1` gave PfM18AAP inh-1 36.9*, PfM18AAP inh-2 -47.7 and CTSL1 counter 3.8.
`NC(=S)NNC(=O)COc1ccccc1O` gave Wee1 stabilizer 3.6, TNF death inh -0.6, p97 ATPase inh -0.9, RBBP9 inh 4.4, zVAD death inh 0.6, PfM18AAP inh-1 37.3*, PfM18AAP inh-2 39.1* and CTSL1 counter -1.5.
Screening CCCCNc1ncnc2sc3c(c12)CCN(CCC)C3 returned PfM18AAP inh-1 -0.9.
For Cc1ccccc1N(CC(=O)NCc1ccccc1)C(=O)CCC(=O)Nc1nccs1 the results were PfM18AAP inh-1 1.9.
`CCC(=O)n1nc(NCc2ccc(OC)c(OC)c2)nc1NCc1ccc(OC)c(OC)c1` gave Wee1 stabilizer -1.7, TNF death inh -3.0, p97 ATPase inh -6.5, RBBP9 inh -2.3, zVAD death inh -0.2, PfM18AAP inh-1 38.1*, PfM18AAP inh-2 -8.6 and CTSL1 counter -2.7.
For COc1ccc(OC)c(S(=O)(=O)N2CCC(C(=O)NCc3ccccn3)CC2)c1 the results were PfM18AAP inh-1 -12.4.
O=C(CCl)N1c2ccccc2SCC1c1ccccc1 (centres undefined) was read as PfM18AAP inh-1 -8.8.
Screening Cc1cc(C)nc(SCC(=O)c2ccc(O)c(O)c2)n1 returned PfM18AAP inh-1 49.6*, PfM18AAP inh-2 27.6 and CTSL1 counter 7.1.
`Cc1ccc(NC2CCCN(C(=O)CSc3ccncc3)C2)cc1C` (centres undefined) gave PfM18AAP inh-1 -0.3.
`CC(C)NC[C@@H](O)c1ccc(O)c(O)c1` gave Wee1 stabilizer -1.2, TNF death inh -1.7, p97 ATPase inh 3.6, RBBP9 inh 4.0, zVAD death inh 1.3, PfM18AAP inh-1 60.9*, PfM18AAP inh-2 55.7* and CTSL1 counter -2.5.
Screening CN(C)c1ccc(N/C=C/C(=O)C(C)(C)C)cc1 returned Wee1 stabilizer 3.8, TNF death inh -0.4, p97 ATPase inh -1.4, RBBP9 inh 3.7, zVAD death inh -0.9 and PfM18AAP inh-1 22.0.
For COc1ccc(C(=O)NNC(=O)Nc2ccc(C)cc2)cc1 the results were Wee1 stabilizer -2.1, TNF death inh -0.6, p97 ATPase inh -2.6, RBBP9 inh -9.1, zVAD death inh 0.7, PfM18AAP inh-1 45.0*, PfM18AAP inh-2 24.7 and CTSL1 counter 3.1.
`O=C(CN1CC(=O)Oc2ccccc21)NCc1ccco1` gave Wee1 stabilizer -1.4, TNF death inh -2.7, p97 ATPase inh 4.5, RBBP9 inh -3.7, zVAD death inh 0.1, PfM18AAP inh-1 33.3*, PfM18AAP inh-2 -15.9 and CTSL1 counter -0.3.
`Cc1ccc(O)c(N=CC2=C(O)c3ccccc3C2=O)c1` gave Wee1 stabilizer 1.3, TNF death inh -16.1, p97 ATPase inh -4.7, RBBP9 inh -14.2, zVAD death inh 2.1, PfM18AAP inh-1 70.9*, PfM18AAP inh-2 -15.4 and CTSL1 counter 5.1.
`S=C(Nc1ccccn1)c1ccccn1` gave Wee1 stabilizer 0.1, TNF death inh -12.8, p97 ATPase inh 3.7, RBBP9 inh 1.2, zVAD death inh 10.2, PfM18AAP inh-1 36.4*, PfM18AAP inh-2 -23.0 and CTSL1 counter 1.8.
Screening CC(C)(C)C(=O)/C=C/Nc1ccccc1O returned Wee1 stabilizer -2.1, TNF death inh 21.6, p97 ATPase inh -3.0, RBBP9 inh -5.7, zVAD death inh 53.2, PfM18AAP inh-1 42.1*, PfM18AAP inh-2 2.8 and CTSL1 counter -1.3.
`Cc1ccc2c(c1)c(-c1ccccc1)nc1nnnn12` gave Wee1 stabilizer 0.2, TNF death inh -0.5, p97 ATPase inh 3.5, RBBP9 inh -5.8, zVAD death inh 0.6 and PfM18AAP inh-1 3.0.
`CC(=O)Oc1ccc2c(=O)c(Oc3ccccc3)coc2c1OC(C)=O` gave Wee1 stabilizer 4.5, TNF death inh -2.1, p97 ATPase inh 1.4, RBBP9 inh 0.2, zVAD death inh 0.8, PfM18AAP inh-1 32.7*, PfM18AAP inh-2 2.5 and CTSL1 counter -0.4.
For COc1ccc(C2Nc3ccccc3C(=O)N2Cc2ccco2)cc1CN1C(=O)c2ccccc2C1=O (centres undefined) the results were Wee1 stabilizer -1.5, TNF death inh 0.3, p97 ATPase inh 7.0, RBBP9 inh -4.2, zVAD death inh 1.8 and PfM18AAP inh-1 -0.3.

High-throughput results (PubChem BioAssay)
